Results reported in ChEMBL document CHEMBL4651341, “The discovery of a novel series of compounds with single-dose efficacy against juvenile and adult Schistosoma species” (PLoS Negl Trop Dis, 2021).
Values after ≈ are worked out from the molar mass of the structure shown.

Tests used:
[1] = Concentration required to kill 50% HepG2 cells as detected by MTT staining; format: toxicity, cell-based; details: homo sapiens, read-out: TC50 (the source's name)
[2] = Mean plasma concentration at 24h in Swiss albino male mice at […] per compound (administered orally in a mixture of 5 compounds to 3 mice) assessed by LCMS/MS.; format: ADME, organism-based; details: mouse, po
[3] = Concentration of drug in plasma at 4h following oral drug adminstration at given dose. Determined by LCMS/MS; format: ADME, organism-based; details: CD1, mouse
Procedure, shortened: (§1)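 Plasma sampled from the mice of the efficacy experiments, each animal sampled once: one animal per group at 1, 4 and 8 h, two per group at 24 h. Plasma prepared by acetonitrile protein precipitation and analysed by LC-MS against a 10-point calibration line spiked in blank matrix, with QCs at three or more levels.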

[4] = Concentration of drug in plasma at 24h following oral drug adminstration at given dose. Determined by LCMS/MS; format: ADME, organism-based; details: CD1, mouse; procedure, shortened: as §1
Schistosoma mansoni [5] = test: Concentration required to kill 50% of 21 day old worms 5 days after drug treatment.; format: functional, organism-based; details: Puerto Rican, 120 h
Procedure, shortened: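 Juvenile S. mansoni (Puerto Rican strain) were perfused from CD1 mice 3 weeks post-infection and washed. They were cultured 6–8 per well in 200 µL DMEM with 2 mM glutamine, penicillin/streptomycin and 10% FCS at 37 °C, 5% CO2. Viability of individual worms was scored on day 5 after dosing (120 h).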

Schistosoma mansoni [6] = test: Percentage of worms remaining following treatment of female CD1 mice infected with S. mansoni worms (21 day old - juvenile or 42 day old - adult) with compound by oral gavage. Worms were recovered by portal perfusion with citrate saline 8-14 days post treatment and counted. Percentages are from a mean of 5 or 6 animals.; format: functional, Mus musculus; design: concentration or dose not given beside the values
Procedure, shortened: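 Female CD1 mice were infected subcutaneously with 150 cercariae and treated at day 21 (juvenile) or day 42 (adult). Single oral gavage, or two doses 12 h apart, given in 7% Tween-80/3% ethanol/water (sonicated) or in 1:19 DMSO:corn oil. Controls received vehicle only. Worm recoveries are group means, n = 5–6.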

[7] = Percentage of parent compound remaining after incubation for 90 minutes with cyropreserved mouse hepatocytes at a concentration of 1uM compound and […], determined by LCMS; format: ADME, tissue-based, Hepatocyte; details: cryopreserved mouse hepatocytes, read-out: Stability
Procedure, shortened: (§2)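 Compound was incubated at 1 µM final (2 µM working solution mixed 1:1 with hepatocyte suspension) in supplemented KHB pH 7.4. Conditions: 37 °C, 5% CO2, gentle mixing, duplicates. Reaction quenched with ice-cold acetonitrile containing standard; analysed by LC-MS/MS. % remaining = AUC at t / AUC at T0.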

[8] = Mean volume of distribution at steady state in Swiss albino male mice at 1 mg/kg per compound (administered iv in a mixture of 5 compounds to 3 mice) assessed by LCMS/MS.; format: ADME, organism-based; details: mouse, in vivo, read-out: Volume
Procedure, shortened: (§3)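 Male Swiss albino mice (~30 g), 3 per experiment, mostly dosed as mixtures of 5 compounds iv via the lateral tail vein. Vehicle: 10% DMSO/90% 50 mM Na2HPO4 with 0.5% Tween-80. Plasma stored at −20 °C and quantified by LC-MS after acetonitrile precipitation.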

Schistosoma mansoni [9] = test: Concentration required to kill 50% of 42 day old worms 5 days after drug treatment.; format: functional, organism-based; details: Puerto Rican, 120 h
Procedure, shortened: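 Adult S. mansoni were perfused from CD1 mice 6 weeks post-infection and washed. They were cultured 3 pairs per well in 1 mL DMEM with 2 mM glutamine, penicillin/streptomycin and 10% FCS […] at 37 °C, 5% CO2. Viability of individual worms was scored on day 5 (120 h).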

[10] = Mean observed clearance in Swiss albino male mice at 1 mg/kg per compound (administered iv in a mixture of 5 compounds to 3 mice) assessed by LCMS/MS.; format: ADME, organism-based; details: male, Swiss albino, mouse, in vivo, read-out: Clearance (converted)
Procedure, shortened: (§4)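 Male Swiss albino mice (~30 g), 3 per experiment, mostly dosed as mixtures of 5 compounds iv via the lateral tail vein. Vehicle: 10% DMSO/90% 50 mM Na2HPO4 with 0.5% Tween-80. Blood sampled at 5, 15, 30 min and 1, 2, 4, 8, 24 h. Plasma stored at −20 °C and quantified by LC-MS after acetonitrile precipitation.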

[11] = Mean plasma concentration at 4h in Swiss albino male mice at […] per compound (administered orally in a mixture of 5 compounds to 3 mice) assessed by LCMS/MS.; format: ADME, organism-based; details: mouse, po
[12] = Solubility at 25 degC of compound (diluted from DMSO) in PBS at pH 7.4 determined after 24h (1h sonication, 22h shaking, 1h sonication) by LCMS/MS; format: physicochemical
[13] = Mean time to peak plasma concentration in Swiss albino male mice at […] per compound (administered orally in a mixture of 5 compounds to 3 mice) assessed by LCMS/MS.; format: ADME, organism-based; details: mouse, po
[14] = Mean oral bioavailability in Swiss albino male mice at […] per compound (administered in a mixture of 5 compounds to 3 mice) assessed by LCMS/MS.; further: dose 2.5 mg/kg; format: ADME, organism-based; details: male, Swiss albino, mouse, in vivo, read-out: Bioavailability
[15] = Mean AUC inf in Swiss albino male mice at 1 mg/kg per compound (administered iv in a mixture of 5 compounds to 3 mice) assessed by LCMS/MS.; format: ADME, organism-based; details: male, Swiss albino, mouse, in vivo; procedure, shortened: as §4
[16] = Mean half-life in Swiss albino male mice at 1 mg/kg per compound (administered iv in a mixture of 5 compounds to 3 mice) assessed by LCMS/MS.; format: ADME, organism-based; details: mouse, in vivo; procedure, shortened: as §3
[17] = Percentage of parent compound remaining after incubation for 30 minutes with cyropreserved mouse hepatocytes at a concentration of 1uM compound and […], determined by LCMS; format: ADME, tissue-based, Hepatocyte; details: cryopreserved mouse hepatocytes, read-out: Stability; procedure, shortened: as §2
[18] = Plasma protein binding determined at 10uM by LC-MS/MS.; details: mouse
[19] = Partition coefficient of compound between n-octanol and PBS (pH7.4); format: physicochemical; details: octanol/water, pH 7.4
Procedure, shortened: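 Shake-flask method using octanol and PBS pH 7.4, each pre-saturated with the other. Compound was shaken 2 h at 850 rpm, 25 °C, then the phases were separated by centrifugation and both layers diluted and analysed by LC-MS/MS. LogD = log(octanol AUC × relative dilution / buffer AUC).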

[20] = Percentage of parent compound remaining after incubation for 30 minutes with cyropreserved human hepatocytes at a concentration of 1uM compound and 1 million cells/uL, determined by LCMS/MS; format: ADME, tissue-based, Hepatocyte; details: cryopreserved human hepatocytes, read-out: Stability; procedure, shortened: as §2
[21] = Plasma protein binding determined at 10uM by LC-MS/MS.; format: ADME, cell-free
Procedure, shortened: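 Equilibrium dialysis of plasma spiked at 10 µM (0.1% DMSO) against PBS pH 7.4, 6 h at 37 °C, duplicates. Both chambers analysed by LC-MS/MS after acetonitrile precipitation. % free = buffer/plasma area ratio; recovery also calculated.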

[22] = Plasma protein binding determined at 1uM by LC-MS/MS.; format: ADME, cell-free; details: mouse
Schistosoma haematobium = test: Concentration required to kill 50% of 84 day old worms 5 days after drug treatment.; format: functional, organism-based; details: Egyptian, 120 h

SMILES | CC50 [1] [nM] | concentration at 24 h [2] [ng/mL] | concentration at 4 h [3] [ng/mL] | concentration at 24 h [4] [ng/mL] | EC50 (Schistosoma mansoni [5]) [nM] | Efficacy (Schistosoma mansoni [6]) [%] | remaining at 1.5 h, 1 µM [7] [%] | Vd [8] [L/kg] | EC50 (Schistosoma mansoni [9]) [nM] | clearance [10] [mL/min/kg] | concentration at 4 h [11] [ng/mL] | solubility kinetic at 24 h [12] [µM] | Tmax [13] [min] | bioavailability [14] [%] | AUC(0-inf) [15] [ng·h/mL] | half-life [16] [min] | remaining at 0.5 h, 1 µM [17] [%] | Binding [18] [%] | Lipophilicity [19] | remaining at 0.5 h, 1 µM [20] [%] | further results
CCc1nc2cnc(-c3ccc(F)c(C(F)(F)F)c3)cn2c1-c1ccc2[nH]ncc2c1F | 13100 | 21.4 | 705 | 50.5 | 87 | 89.6 | 85 | 1.37 | 45 | 4.02 | 676 | 1.83 (≈ 0.811 µg/mL) | 120 | 82.7 | 2080 | – | – | – | – | – | –
COc1ccc(-c2c(C(C)C)nc3cnc(-c4ccnc(N(C)C)c4)cn23)cc1O | – | 0.1 | – | – | < 939 | – | – | 2.98 | – | 173 | 1.11 | 0.467 (≈ 0.188 µg/mL) | 15 | 6.57 | 48.3 | 19.9 | 31.9 | 98.4537 | 4.33 = | – | –
Fc1ccc(-c2cn3c(-c4ccc5[nH]ncc5c4F)c(C4CC4)nc3cn2)cc1C(F)(F)F | 16100 | 176 | 75 | 60.4 | 36.1 | 88 | 79.5 | 4.37 | 50.7 | 3.43 | 376 | 1.42 (≈ 0.647 µg/mL) | 60 | 95.8 | 2450 | 972 | 81.9 | – | 4.7 = | 95.2 | Binding ([21]; human): 100%; Binding ([21]; mouse): 100%
COc1ccc(-c2c(C(C)C)nc3cnc(-c4ccc(F)c(C(F)(F)F)c4)cn23)cc1O | – | 0.1 | – | – | 177 | – | – | 3.75 | < 48.8 | 58.8 | 5.08 | 2.5 (≈ 1.11 µg/mL) | 15 | 8.28 | 143 | 96 | 54.5 | 99.9485 | 5.7 = | – | –
Oc1cc(F)c(-c2c(C3CC3)nc3cnc(-c4ccc(F)c(C(F)(F)F)c4)cn23)c(F)c1 | 8900 | 151 | 1040 | 460 | 33.7 | 75 | 53 | 1.94 | 44.3 | 2.25 | 680 | – | 15 | 69.6 | 3800 | – | 83.8 | – | 4.34 = | 42.1 | Binding ([21]; human): 100%; Binding ([21]; mouse): 99.975%
COc1ccc(-c2c(C)nc3ccc(-c4cccc(C(F)(F)F)c4)cn23)cc1O | – | 0.1 | – | – | < 684 | – | – | 3.65 | – | 158 | 0.1 | 1.95 (≈ 0.777 µg/mL) | 15 | 1.48 | 53.1 | – | 43 | 99.8676 | 4.92 = | – | –
COc1ccc(-c2c(C3CC3)nc3cnc(-c4cccc(C(F)(F)F)c4)cn23)cc1O | – | 0.1 | – | – | 62.5 | – | – | 4.58 | 71.5 | 108 | 1.88 | 1.2 (≈ 0.51 µg/mL) | 15 | 3.64 | 77.9 | 62.4 | 41.3 | 99.9319 | 4.62 = | – | –
Cc1nc2cnc(-c3ccc(F)c(C(F)(F)F)c3)cn2c1-c1c(F)cc(O)cc1F | 7560 | 9.8 | – | – | 124 | – | – | 2.91 | 118 | 10.2 | 289 | 1.11 (≈ 0.47 µg/mL) | 15 | 88.5 | 844 | 216 | 53.6 | – | 5.37 = | 34.3 | Binding ([21]; human): 99.9645%; Binding ([21]; mouse): 99.865%; Binding [22]: 99.8779%; EC50 (Schistosoma haematobium): 41.5 nM
